Results on 42 compounds are retold here after PubChem BioAssay AID2052 (NMMLSC, 2009).

In all, about 330,000 compounds went through this assay and about 220 (0.067%) were called active.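 How the source made its calls: active means response, share of CD8 T cells binding vesicles, and their 90th percentile fluorescence all below set limits (cut at about 80% in these data, passing the limit was not always enough); inactive means the rest, inconclusive results apart.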 The entries come from a sample that favours actives as a whole.

The nature of this test: modulators of CD8 T cell-vesicle binding, primary screen, mouse 2C CD8+ T cells, flow cytometry (AID 2052).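 On double positive events: binding gate set so that unloaded-vesicle control wells show 10% double positive cells.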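 On response (vesicle binding): values below 100% mean blocked vesicle binding to the CD8+ T cells.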 The following applies: 2C CD8+ T cell-vesicle binding, at 7 µM, stronger effect = lower value; double positive events: measured here: CD8+ vesicle-bound cell fraction. The method in brief: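 Also added: QL9-peptide-loaded Drosophila micro-vesicles bearing Ld, ICAM-1 and B7-1; Test system: purified 2C TCR transgenic mouse naive CD8+ T cells; Measured by: cytometric PE anti-B7-1 and Alexa647 anti-CD8 signals after 1% paraformaldehyde fixation; Timing: binding step 1.5 h, 37 °C, antibody labelling 20 min, ice.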
On the technique in general: In flow cytometry, cells or beads pass a laser one at a time.
For `Cn1nnnc1NCc1ccc(Cl)c(Cl)c1`, the double positive events worked out at 43.7% and the response (vesicle binding) is 445% (inactive).
The corresponding values for `O=C(NCc1ccc2c(c1)OCO2)c1cc(F)c(F)cc1Cl` are 11.4% and 338% (inactive).
Taken in the same sequence, the figures for `CC1CCN(c2ccc(S(=O)(=O)Nc3cc(C(=O)O)cc(C(=O)O)c3)cc2[N+](=O)[O-])CC1` were 24.9% and 234% (inactive).
Take `Cc1noc(C)c1CSc1nnc2ccc3ccccc3n12`: the double positive events amounted to 43.2% and the response (vesicle binding) is 196% (inactive).
Taken in the same sequence, the figures for `COc1ccc(C(=O)OCC(=O)NC(=O)CCSc2ccccc2)cc1` were 48.7% and 413% (inactive).
Taken in the same sequence, the figures for `COc1ccc(CCNC(=O)c2ccccc2OCc2ccccc2)cc1` were 12.3% and 205% (inactive).
Regarding `Cc1ccc(NC(=O)CN(C)S(=O)(=O)c2cnc[nH]2)cc1C`, the double positive events came to 18.7% and the response (vesicle binding) is 261% (inactive).
The corresponding values for `Cc1nn(Cc2ccc(C(=O)N3N=C(C(F)F)CC3(O)C(F)F)cc2)c(C)c1[N+](=O)[O-]` (centres undefined) are 36.3% and 446% (inactive).
The corresponding values for `CCc1cccc2c3c([nH]c12)C(CC)(CC(=O)O)OCC3` (centres undefined) are 14.8% and 487% (inactive).
Taken in the same sequence, the figures for `CCc1ccc(CNC(=O)C2CCN(c3nnc(C)c4c(C)n(-c5ccc(C)cc5)nc34)CC2)cc1` were 10.5% and 623% (inactive).
Turning to `COc1ccc(N2CC(C(=O)N[C@@H](C)C(=O)N3CCCCC3)CC2=O)cc1` (some centres undefined), the double positive events worked out at 12.6% and the response (vesicle binding) was 315% (inactive).
Taken in the same sequence, the figures for `COc1cc(/C=C/C(=O)N2CCc3ccccc3C2)cc(OC)c1OC` were 39.9% and 216% (inactive).
Taken in the same sequence, the figures for `CC1(C)CC(=O)C=C(N2CCOCC2)C1` were 19.8% and 266% (inactive).
The corresponding values for `CC1=C(C(=O)OC2CCCCC2)C(c2ccccc2F)NC(=O)N1` (centres undefined) are 33.6% and 167% (inactive).
`O=C(Nc1cccn(Cc2c(Cl)cccc2Cl)c1=O)c1ccc(Cl)cc1`: the double positive events was 24.7% and the response (vesicle binding) was 379% (inactive).
The corresponding values for `CCOc1ccc(NC(=O)CC2C(=O)N(c3ccccc3)C(=O)N2CCOC)cc1` (centres undefined) are 22.1% and 526% (inactive).
The corresponding values for `CCOc1cc(C2C(C(=O)OC(C)C)=C(C)NC3=C2C(=O)CCC3)cc([N+](=O)[O-])c1O` (centres undefined) are 47.9% and 162% (inactive).
The corresponding values for `COc1ccc([N+](=O)[O-])cc1NC(=O)c1ccc(N(Cc2ccccc2C)S(C)(=O)=O)cc1` are 0.1% and 6.1% (active).
Take `CC1(C)CC(CNCCC(c2ccc(F)cc2)c2ccco2)CCO1` (centres undefined): the double positive events came out at 39.3% and the response (vesicle binding) was 172% (inactive).
The corresponding values for `CCNC(=O)Nc1ccc(S(=O)(=O)Nc2cnc(C)nc2C)cc1` are 18.1% and 230% (inactive).
Taken in the same sequence, the figures for `O=C(Nc1ccc(N2CCOCC2)cc1)c1ccc(-c2ccccc2[N+](=O)[O-])o1` were 30.7% and 205% (inactive).
With `CS(=O)(=O)N(CC(=O)Nc1ccc(F)cc1F)c1cccc([N+](=O)[O-])c1`, the double positive events amounted to 31.4% and the response (vesicle binding) was 763% (inactive).
Regarding `O=C(NCc1ccc2c(c1)OCO2)c1ccc(Cl)s1`, the double positive events was 0% and the response (vesicle binding) was 0% (active).
The corresponding values for `O=C(Nc1ccc(CSc2ccccc2)cc1)c1ccc(CN2CCOCC2)cc1` are 48.3% and 264% (inactive).
For `CC(=O)c1ccc(N2CCN(CC(=O)Nc3ccccc3N3CCOCC3)CC2)cc1`, the double positive events came to 42.5% and the response (vesicle binding) was 203% (inactive).
The corresponding values for `COc1ccc(N(CC(=O)Nc2ccc(C)cc2C)S(=O)(=O)c2ccccc2[N+](=O)[O-])c(OC)c1` are 61.2% and 182% (inactive).
For `COc1ccc(CNc2nnnn2C)cc1`, the double positive events was 4% and the response (vesicle binding) was 0% (active).
For the compound `CCCN1CCN(C(=O)Cn2ncc3ccccc32)CC1`, the double positive events was determined as 45.8% and the response (vesicle binding) was 326% (inactive).
Taken in the same sequence, the figures for `CSc1sc(C(=O)NNC(=O)c2ccc(Cl)cc2)c2c1C=CCC2` were 57.7% and 168% (inactive).
The corresponding values for `CCOC(=O)c1cccc(NC(=O)C2CCCN(S(=O)(=O)c3cnc[nH]3)C2)c1` (centres undefined) are 47.8% and 586% (inactive).
As to `Cc1c(NC(=S)Nc2ccccc2)c(=O)n(-c2ccccc2)n1C`, the double positive events came out at 28% and the response (vesicle binding) was 297% (inactive).
`C/C(=N\N(C)C)c1ccc(OCCOc2ccc([N+](=O)[O-])cc2)cc1`: the double positive events was determined as 36.6% and the response (vesicle binding) was 389% (inactive).
Regarding `COc1cc(N)c(Cl)cc1C(=O)OCC(=O)c1ccc2c(c1)NC(=O)CO2`, the double positive events was found to be 29.1% and the response (vesicle binding) was 484% (inactive).
Taken in the same sequence, the figures for `O=C(CN1CCN(C2CCCCC2)CC1)Nc1ccccc1N1CCCCC1` were 6.3% and 0% (active).
The corresponding values for `Cc1ccc(C(=O)NC2CCCC(C)C2C)cc1S(=O)(=O)N1CCCCC1` (centres undefined) are 56.1% and 659% (inactive).
The corresponding values for `Cc1sc2ncnc(N3CCC(C(=O)NNC(=O)c4ccc(F)cc4)CC3)c2c1C` are 64.9% and 227% (inactive).
Turning to `O=C1C=C(c2cccc(Br)c2)C[C@@H](c2ccc(F)cc2)C1`, the double positive events is 26% and the response (vesicle binding) is 405% (inactive).
The corresponding values for `CCCCCN(C(=O)NC(=O)Nc1cccc(C)c1C)S(C)(=O)=O` are 28.6% and 413% (inactive).
Taken in the same sequence, the figures for `O=C(c1ccco1)N1CCN(CCOc2ccccc2)CC1` were 23.1% and 301% (inactive).
Taken in the same sequence, the figures for `COCCn1nnnc1C(c1cc2ccc(OC)cc2[nH]c1=O)N1CCc2ccccc2C1` (centres undefined) were 16.7% and 0% (active).
Regarding `CCn1cc(C(=O)N2CC=C(c3ccccc3)CC2)c(=O)c2ccc(C)nc21`, the double positive events stood at 1.9% and the response (vesicle binding) is 79.1% (inactive).
Taken in the same sequence, the figures for `CO/N=C/c1ccc(N2CCN(C(=O)c3cccc(Cl)c3)CC2)c([N+](=O)[O-])c1` were 24.8% and 143% (inactive).
